# “And” between values parts separate entries of the source, which are not always exact repeats. Identical values can stand only once.
# Test system: Fibroblast
# Test: Multiplex assay against human fibroblast
# Format: toxicity, cell-based
# Summary of the method: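 Cells stained live at seeding with Hoechst33342, BioTracker Green Microtubule Cytoskeleton Dye, MitoTracker Red and Annexin V Alexa Fluor 680 were imaged on a CQ1 microscope at 37°C and 5% CO2 after compound addition. Their classification by CellPathfinder machine-learning gating ran from Hoechst high-intensity objects versus normal cells, to healthy, pyknosed or fragmented nuclei among normal cells, to mitotic or apoptotic among pyknosed cells. Tubulin, mitochondrial-mass and membrane-permeability phenotypes are per cents of healthy-nucleus cells.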
# [1] = 12 h, 10 µM, compound concentration 10 uM
# [2] = 24 h, 10 µM, compound concentration 10 uM
# [3] = 48 h, 10 µM, compound concentration 10 uM
# [4] = 12 h, 1 µM, compound concentration 1 uM
# [5] = 24 h, 1 µM, compound concentration 1 uM
# [6] = 48 h, 1 µM, compound concentration 1 uM
structure (smiles),measurement,setting,value
CC(=O)O[C@H]1C(=O)[C@@]2(C)[C@H]([C@H](OC(=O)c3ccccc3)[C@]3(O)C[C@H](OC(=O)[C@H](O)[C@@H](NC(=O)c4ccccc4)c4ccccc4)C(C)=C1C3(C)C)[C@]1(OC(C)=O)CO[C@@H]1C[C@@H]2O [PACLITAXEL],Population Apoptotic (%),[1],65% and 39%
same,Population Fragmented Nuclei (%),[1],19% and 34%
same,Population Healthy Nuclei (%),[1],63% and 39%
same,Population Hoechst High Intensity Objects (%),[1],5% and 1%
same,Population Membrane Permeable-Phenotype (%),[1],0% and 6%
same,Population Mitochondria Different-Phenotype (%),[1],10% and 13%
same,Population Mitotic Cells (%),[1],34% and 60%
same,Population Normal (%),[1],94% and 98%
same,Population Pyknosed Nuclei (%),[1],16% and 25%
same,Population Tubulin-Different-Phenotype (%),[1],17% and 44%
same,Total Cell Count,[1],167 and 111
same,Population Apoptotic (%),[2],70% and 30%
same,Population Fragmented Nuclei (%),[2],19% and 36%
same,Population Healthy Nuclei (%),[2],63% and 45%
same,Population Hoechst High Intensity Objects (%),[2],1% and 2%
same,Population Membrane Permeable-Phenotype (%),[2],0% and 6%
same,Population Mitochondria Different-Phenotype (%),[2],9% and 10%
same,Population Mitotic Cells (%),[2],29% and 70%
same,Population Normal (%),[2],98% and 97%
same,Population Pyknosed Nuclei (%),[2],16% and 18%
same,Total Cell Count,[2],164 and 114
same,Population Apoptotic (%),[3],76% and 54%
same,Population Fragmented Nuclei (%),[3],31% and 48%
same,Population Healthy Nuclei (%),[3],50% and 42%
same,Population Hoechst High Intensity Objects (%),[3],4% and 0%
same,Population Membrane Permeable-Phenotype (%),[3],0% and 3%
same,Population Mitochondria Different-Phenotype (%),[3],16% and 9%
same,Population Mitotic Cells (%),[3],23% and 45%
same,Population Normal (%),[3],95% and 100%
same,Population Pyknosed Nuclei (%),[3],17% and 8%
same,Population Tubulin-Different-Phenotype (%),[3],20% and 40%
same,Total Cell Count,[3],177 and 129
Cc1cc(C)cc(C(=O)NOCCCCCC(=O)NO)c1,Population Apoptotic (%),[4],12.9% and 17.65%
same,Population Fragmented Nuclei (%),[4],11.22% and 2.55%
same,Population Healthy Nuclei (%),[4],72.96% and 88.78%
same,Population Hoechst High Intensity Objects (%),[4],0%
same,Population Membrane Permeable-Phenotype (%),[4],5.59% and 1.15%
same,Population Mitochondria Different-Phenotype (%),[4],6.99% and 10.34%
same,Population Mitotic Cells (%),[4],87.1% and 82.35%
same,Population Normal (%),[4],100%
same,Population Pyknosed Nuclei (%),[4],15.82% and 8.67%
same,Population Tubulin-Different-Phenotype (%),[4],8.39% and 11.49%
same,Total Cell Count,[4],196
same,Population Apoptotic (%),[1],12% and 31.25%
same,Population Fragmented Nuclei (%),[1],15.5% and 6.05%
same,Population Healthy Nuclei (%),[1],72% and 86.51%
same,Population Hoechst High Intensity Objects (%),[1],0%
same,Population Membrane Permeable-Phenotype (%),[1],6.94% and 1.61%
same,Population Mitochondria Different-Phenotype (%),[1],5.56% and 6.45%
same,Population Mitotic Cells (%),[1],88% and 68.75%
same,Population Normal (%),[1],100%
same,Population Pyknosed Nuclei (%),[1],12.5% and 7.44%
same,Population Tubulin-Different-Phenotype (%),[1],9.03% and 6.45%
same,Total Cell Count,[1],200 and 215
same,Population Apoptotic (%),[5],13.33% and 23.08%
same,Population Fragmented Nuclei (%),[5],12.92% and 3.9%
same,Population Healthy Nuclei (%),[5],79.9% and 89.76%
same,Population Hoechst High Intensity Objects (%),[5],0%
same,Population Membrane Permeable-Phenotype (%),[5],4.79% and 2.17%
same,Population Mitochondria Different-Phenotype (%),[5],3.59% and 7.07%
same,Population Mitotic Cells (%),[5],86.67% and 76.92%
same,Population Normal (%),[5],100%
same,Population Pyknosed Nuclei (%),[5],7.18% and 6.34%
same,Population Tubulin-Different-Phenotype (%),[5],3.59% and 8.15%
same,Total Cell Count,[5],209 and 205
same,Population Apoptotic (%),[2],63.64% and 52.94%
same,Population Healthy Nuclei (%),[2],80.39% and 88.26%
same,Population Hoechst High Intensity Objects (%),[2],0%
same,Population Membrane Permeable-Phenotype (%),[2],3.66% and 0%
same,Population Mitochondria Different-Phenotype (%),[2],2.44% and 4.26%
same,Population Mitotic Cells (%),[2],36.36% and 47.06%
same,Population Normal (%),[2],100%
same,Population Pyknosed Nuclei (%),[2],5.39% and 7.98%
same,Population Tubulin-Different-Phenotype (%),[2],3.66% and 2.66%
same,Total Cell Count,[2],204 and 213
same,Population Apoptotic (%),[6],47.37% and 53.33%
same,Population Fragmented Nuclei (%),[6],8.06% and 10.87%
same,Population Healthy Nuclei (%),[6],82.94% and 82.61%
same,Population Hoechst High Intensity Objects (%),[6],0%
same,Population Membrane Permeable-Phenotype (%),[6],0.57% and 1.58%
same,Population Mitotic Cells (%),[6],52.63% and 46.67%
same,Population Normal (%),[6],100%
same,Population Pyknosed Nuclei (%),[6],9% and 6.52%
same,Population Tubulin-Different-Phenotype (%),[6],2.29% and 8.42%
same,Total Cell Count,[6],211 and 230
same,Population Apoptotic (%),[3],44.19% and 95.35%
same,Population Healthy Nuclei (%),[3],57.64% and 74.04%
same,Population Hoechst High Intensity Objects (%),[3],0%
same,Population Membrane Permeable-Phenotype (%),[3],1.71% and 10.39%
same,Population Normal (%),[3],100%
same,Population Pyknosed Nuclei (%),[3],21.18% and 20.67%
same,Population Tubulin-Different-Phenotype (%),[3],4.27% and 13.64%
same,Total Cell Count,[3],203 and 208
